Bioassay records from PubChem.
Lmaj promast – Leishmania major promastigote growth inhibition; Leishmania major promastigotes, resazurin fluorescence viability; inhibition, % at 10 µM; 200,000 compounds, 9% hits; in the data active = inhibition above about 50%;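 also: promastigotes grown with compound for 44 hours at 28 °C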
MT stabilize HCS – microtubule stabilization, imaging screen; HeLa tubulin immunostaining HCS, 24 h; share of cells brighter than vehicle mean+2SD; % tubulin-high responders, % at 10 µM; 200,000 compounds, 0.83% hits; AID 2205;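 active = plate Z-score above 3 for both tubulin-high and condensed-nucleus cell shares, with cell loss under 80%, at 10 µM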;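 also: anti alpha tubulin signal scored within the nucleus-defined area of each cell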
b-catenin transl – alters nuclear translocation of beta-catenin in HeLa cells; 190,000 compounds, 0.3% hits; nuclear translocation activity, % at 5 µM; AID 1665; immunofluorescence imaging;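 active = nuclear translocation activity above 50% at 5 µM, with a well cell count of 50 or more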;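 also: per-cell ratio of nuclear to cytoplasmic median beta-catenin stain intensity; plate controls were DMSO negative control for no effect and GSK-3 inhibitor IX positive control for full effect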
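test system = HeLa cells, endogenous beta-catenin | dosing = single 5 µM dose plus 0.02–20 µM confirmation series | times = compound treatment 24 h, 37°C, 5% CO2 | technique = beta-catenin immunofluorescence imaging with DAPI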
Dynein transport – dynein cargo transport inhibition; 3617.4 mouse cells, GR-EGFP nuclear translocation imaging; test concentration mostly 20 µM; stimulated with dexamethasone, 1 µM; active compounds read low; z-score, hits read low; 220,000 compounds, 0.47% hits; AID 1381;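 active = plate z-score of nuclear minus cytoplasmic receptor signal below a set negative limit, without overly bright fluorescence or cell loss, cut at about -3.5 in these data, passing the limit was not always enough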;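 also: z-score of nuclear minus cytoplasmic ring GR-EGFP intensity difference per well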
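medium = tetracycline-free induction medium containing charcoal-stripped FBS | also added = 1.0 µM final dexamethasone stimulus | schedule = 48 h induction, 1 h compound, 30 min dex at 37 °C | technique = fixed, Hoechst-stained cells imaged at 10x for EGFP | measure = GR-EGFP nuclear translocation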
HSV replic up – HSV replication enhancement. HSV replication augmentation in cells, fold increase. maximum fold increase. 220,000 compounds, 0.005% hits; in the data active = maximum fold increase above about 1.5; tested in PC3 cells
The depositor's hits bear a star; i = inactive; x = no result shown. This is a sample that favours compounds with a hit; in the whole collection about 8.9% have one here.

SMILES	Lmaj promast	MT stabilize HCS	b-catenin transl	Dynein transport	HSV replic up
Cn1c(-c2ccc(Br)cc2)cnc1NCc1cccnc1	100*	4	1	-0.52	i
COCCN=C1Sc2nc3cc(C)c(C)cc3cc2CN1Cc1cccs1	x	x	0	-0.056	i
CC(=O)OCC(=O)N1N=C(c2ccc3ccccc3c2)CC1c1ccccc1 (centres undefined)	86*	2	1	-0.081	i
COc1ccc(C(=O)C2CCCN(Cc3c(C)[nH]c4ccccc34)C2)c(OC)c1 (centres undefined)	97*	4	0	-0.24	i
Cc1ccccc1/C=N/Nc1ccnc2cc(Cl)ccc12	98*	4	0	-0.65	i
CCOC(=O)c1nn(-c2ccccc2C)c2nc(Nc3ccccc3)cc(=O)n12	-4	6	0	1.4	i
CC(=O)c1cccc(NC(=O)C(OC(=O)c2cccc(S(=O)(=O)N(C)c3ccccc3)c2)c2ccccc2)c1 (centres undefined)	96*	2	-1	0.55	i
Fc1ccccc1COc1ccc(Br)cc1CNCc1ccncc1	100*	2	x	-0.66	i
Cc1nnc(NC(=O)c2ccc(S(=O)(=O)N(C)Cc3ccccc3)cc2)o1	77*	3	-4	-0.32	i
CCc1c(C)[nH]n(-c2nc(-c3ccccc3)cs2)c1=O	13	3	0	3	i
CC(=O)N1CC=C2C(C#N)=C(N)C(C#N)(C#N)C(CCc3ccccc3)C2C1 (centres undefined)	30	3	5	1.1	i
COC(=O)c1ccc(N=c2sc(C(=O)OC)cc(=O)n2C)cc1	7	2	0	-1.7	i
Cc1ccc(S(=O)(=O)c2c(N)n(CCC(C)C)c3nc4ccccc4nc23)cc1	69*	2	x	0.35	i
Cc1nn(CC(O)CN2c3ccccc3Sc3ccccc32)c(C)c1Br (centres undefined)	64*	1	x	-0.97	i
COc1cc2c(cc1OC)-c1nnc(-c3ccco3)n1C1(CCCC1)C2	58*	4	-2	-0.26	i
CCN(Cc1ccccc1)S(=O)(=O)c1ccc(C(=O)Nc2nnc(C3CC3)o2)cc1	98*	3	-1	0.35	i
COC(=O)C1=C(C)N(c2cc(C)cc(C)c2)/C(=C/c2ccc(O)cc2)C1=O	99*	5	4	-1.8	i
O=C(CN1CCCC1)Nc1ccc([N+](=O)[O-])cc1	8	4	-4	-0.21	i
OC(COCc1ccc2c(c1)OCO2)CN1CCN(Cc2ccccc2)CC1 (centres undefined)	89*	2	-3	-0.3	i
CCN(CC)CCNC(=O)Cc1nn(CC)c(=O)c2ccccc12	-4	1	x	-0.81	i
Cc1nc(-c2ccc(S(=O)(=O)N3CCN(CCc4ccccc4)CC3)s2)cs1	x	x	0	-0.24	i
Cc1onc(-c2ccccc2Cl)c1C(=O)Nc1cccc(-c2nc3ncccn3c2C)c1	14	7	1	0.36	x
CCCCNC(=O)CO/N=C(\C)c1cc2ccccc2o1	37	1	-6	1.2	i
CN(CCC#N)C(=O)COC(=O)c1ccccc1OCc1ccccc1Cl	4	3	0	1.8	i
O=C(c1ccco1)N1CCN(C(c2ccc(Cl)cc2)c2nnnn2CC2CCCO2)CC1 (centres undefined)	63*	2	-4	2.4	i
SMILES	Lmaj promast	MT stabilize HCS	b-catenin transl	Dynein transport	HSV replic up
NC(=O)[C@@H]1CCCCNc2c(F)cc([N+](=O)[O-])cc2C(=O)N[C@@H](CCCN=C(N)N)C(=O)NCC(=O)N1	-1	2	-1	-0.36	i
O=S(=O)(NCc1ccc2c(c1)OCO2)c1cnc[nH]1	-1	3	x	0.029	i
O=C(/C=C/c1ccccc1)c1ccccc1	17	5	-4	-0.83	i
Cc1cccc(-c2noc(CN(C(C)C)S(=O)(=O)c3ccc(F)cc3)n2)c1	-1	2	-1	0.06	i
Cn1c(=O)[nH]c(=O)c2c1nc(Br)n2CCCSc1nc2ccccc2o1	7	25*	x	-1	i
C(#Cc1ccccc1)C[N+]1(CC#Cc2ccccc2)CCCCC1	100*	2	0	-0.095	i
Cc1cc(C)nc(NC(=NCCc2c[nH]c3ccccc23)NC(=O)C(C)(C)C)n1	x	x	2	1.1	i
CCN(CC)CCCNC(=O)c1sc2ncn(CC(=O)Nc3ccc(C)c(Cl)c3)c(=O)c2c1C	11	2	1	-0.1	i
CCOC(=O)Nc1ccc2c(c1)N(C(=O)CN(CC)CC)c1ccccc1C=C2	-2	3	1	-0.56	i
Cc1ccc(C(=O)NCCCn2ccnc2)cc1[N+](=O)[O-]	11	2	-1	1.6	i
CC1CCC/C(=N/Nc2ccc([N+](=O)[O-])cc2[N+](=O)[O-])C1 (centres undefined)	-3	2	x	-0.57	i
c1ccc(COc2cccc(CNn3cnnc3)c2)cc1	16	2	-2	1.2	i
O=C(NNc1nc2cc3c(cc2s1)OCO3)c1cccc(F)c1	55*	6	-4	0.75	x
CC[n+]1c(S(=O)(=O)[O-])ccc2ccc(C)cc21	-5	2	3	0.26	i
COCCCn1c(-c2ccccc2)nc2ccccc2c1=O	1	3	-7	-0.71	i
CCN1CCN(c2cc(C)c3cc(NC(=O)c4cccc(OC)c4)ccc3n2)CC1	x	x	-1	-0.18	i
O=C(Nc1ccccc1-c1ccccc1)NC1CC2CCCC(C1)N2CCc1ccccc1 (centres undefined)	72*	3	-2	0.25	i
Cc1cccc(NC(=S)NCCC(C)C)c1	16	1	-2	0.78	i
Cc1cc(-c2nn(-c3ccccc3)cc2/C=C2\SC(N)=NC2=O)ccc1OC(C)C	14	9	-2	-0.63	i
O=[N+]([O-])c1cc2c(cc1/C=N\NS(=O)(=O)c1ccccc1)OCO2	24	4	0	-0.48	i
CC(C)OC(=O)N(C)c1ccc(C(O)(C(F)(F)F)C(F)(F)F)cc1	100*	2	x	1.5	i
CCOC(=O)CC1C(=O)NCCN1S(=O)(=O)c1ccccc1Cl (centres undefined)	-4	2	-2	0.24	i
CCOC(=O)c1ccc(N/C(=N\S(=O)(=O)c2ccccc2C)c2ccccc2)cc1	88*	2	0	0.22	i
CCN1C(=C2C(=O)c3ccccc3C2=O)C=Cc2ccccc21	27	2	-4	0.68	i
COc1ccc(NC2=CC(=O)CC(c3ccccc3)C2)c(OC)c1 (centres undefined)	4	32*	82*	-1.2	i
O=C(OC(c1ccccc1)c1nccc2ccccc12)c1cc([N+](=O)[O-])cc([N+](=O)[O-])c1 (centres undefined)	98*	5	0	1	i
CC(OC(=O)c1ccc([N+](=O)[O-])s1)C(=O)Nc1ncc(Cl)cc1Cl (centres undefined)	100*	3	-3	3.2	i
Cc1ccc(N(C)C(=O)C2CCCN2S(=O)(=O)c2cccc3nsnc23)cc1 (centres undefined)	x	x	2	-0.21	i
